# Reference: PubChem BioAssay
# Calls of active or inactive are those of the source.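 How the source made its calls, unless noted: active means visual image review flags a hit and inhibition of aggregation exceeds 20%; inconclusive means visual hit but inhibition at or below 20%; inactive means no hit on visual image review.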
# Key:
# [1] = inhibitors of TNFa-induced NFkB p65 translocation, primary screen, imaging, HUVEC, MLSMR starter and 10KST1 sets (AID 438;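 active means inhibition above 20% together with a positive visual image hit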;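 further: compound added about 3h40 before a 20 min TNFalpha stimulation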;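 on inhibition: signal is the nuclear over cytoplasmic p65 intensity ratio per well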); details: HUVEC TNFa-induced p65 nuclear translocation; cell count: measured here: nuclei count (cytotoxicity indicator), at 2.08 µM; inhibition: at 2 µM, stronger effect = higher value, 0% TNFa-plus-vehicle, 100% no-TNFa wells
# [2] = reduction of polyQ htt aggregates in cells – imaging, exon1htt(103Q)mCFP cells, high-content imaging, primary screen (AID 483); details: exon1htt(103Q)mCFP cell line, aggregate imaging, at 2 µM; inhibition of aggregation: stronger effect = higher value; nuclei count: measured here: cell count, toxicity;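 further: compound exposure lasted 3 days before fixation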;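 on nuclei count: percent of the per-plate median nuclei count of sample wells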
# [3] = endothelial E-selectin expression blockers – imaging, HUVEC, immunofluorescence, MLSMR starter and 10KST1 sets, primary screen (AID 487;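 active means visually confirmed hit in the image check and inhibition above 20%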;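 on inhibition: signal is fraction of cell area covered by stained E-selectin grains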;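 on nuclei count: 100% = median nuclei count of all wells on the same plate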); details: HUVEC TNFalpha-induced E-selectin immunofluorescence imaging, at 2 µM; inhibition: stronger effect = higher value; nuclei count: measured here: cell number, toxicity
# [4] = target: Voltage-gated potassium channel subunit beta-2 (Rattus norvegicus) (UniProt P62483); assay: inhibitors of rat Kvbeta2 reductase activity – biochemical, NADPH fluorescence, primary screen (AID 622;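 active means fluorescence slope higher than the sample average by over 3 SD, cut at about -0.22 in these data, passing the limit was not always enough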;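 further: slope of raw intensity against log time taken from 70 to 1610 s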); details: recombinant KvBeta, 4-cyanobenzaldehyde reduction, at 10 µM, stronger effect = higher value
# Voltage-gated potassium channel subunit beta-2 (Rattus norvegicus), sequence (P62483 whole entry, looked up): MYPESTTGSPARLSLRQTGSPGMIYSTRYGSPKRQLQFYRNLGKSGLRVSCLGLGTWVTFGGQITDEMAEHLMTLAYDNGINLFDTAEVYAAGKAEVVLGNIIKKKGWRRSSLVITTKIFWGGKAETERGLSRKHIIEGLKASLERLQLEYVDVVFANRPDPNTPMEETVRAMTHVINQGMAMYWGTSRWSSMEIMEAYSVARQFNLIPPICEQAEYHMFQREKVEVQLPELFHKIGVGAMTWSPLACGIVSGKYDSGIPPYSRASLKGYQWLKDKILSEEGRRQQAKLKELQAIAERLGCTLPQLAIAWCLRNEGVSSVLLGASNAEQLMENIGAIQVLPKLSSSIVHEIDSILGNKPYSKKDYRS
# [5] = target: Voltage-gated potassium channel subunit beta-2 (Rattus norvegicus) (UniProt P62483); assay: enhancers of rat Kvbeta2 NADPH turnover – biochemical, NADPH fluorescence, primary screen (AID 623;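 active means NADPH fluorescence slope more negative than the mean of all samples by about 3 SD, 99.7% confidence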;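 further: fluorescence intensity change per second fitted from 20 to 320 s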); details: Recombinant KvBeta, NADPH fluorescence decrease slope, 10 min; at 10 µM; stronger effect = lower value
# [6] = target: Muscarinic acetylcholine receptor M4 (Homo sapiens) (UniProt P08173); assay: M4-linked GIRK flux change, two-sided – cell-based, HEK293 M4/GIRK, thallium flux, BTC-AM, M4 allosteric agonist project, primary screen (AID 625;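 active means fluorescence slope after compound addition differing from the mean of all tested samples at 99.7% confidence, mostly higher but some lower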;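 further: thallium influx through GIRK channels coupled to M4 in HEK293 cells with BTC-AM dye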); details: at 10 µM, actives lie on both sides
# Muscarinic acetylcholine receptor M4 (Homo sapiens), sequence (P08173 whole entry, looked up): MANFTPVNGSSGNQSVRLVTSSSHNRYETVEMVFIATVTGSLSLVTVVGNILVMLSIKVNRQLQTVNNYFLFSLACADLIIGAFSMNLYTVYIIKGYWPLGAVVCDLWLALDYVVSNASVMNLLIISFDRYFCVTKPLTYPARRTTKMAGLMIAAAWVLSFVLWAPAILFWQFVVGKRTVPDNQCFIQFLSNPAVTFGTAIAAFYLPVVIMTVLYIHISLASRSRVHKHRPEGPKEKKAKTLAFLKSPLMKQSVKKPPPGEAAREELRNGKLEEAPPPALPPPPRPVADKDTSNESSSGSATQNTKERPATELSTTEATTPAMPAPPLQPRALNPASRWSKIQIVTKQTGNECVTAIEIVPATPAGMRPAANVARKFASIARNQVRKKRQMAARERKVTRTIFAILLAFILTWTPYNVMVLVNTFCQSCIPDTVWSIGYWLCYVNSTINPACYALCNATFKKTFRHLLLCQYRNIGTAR
# In short: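 System: HEK293 cells with M4 receptor and GIRK channels | Incubation: Cells overnight at 37 °C, BTC-AM loading 1 h, reads 2 min total | Technique: Kinetic BTC-AM fluorescence sampled at 1 Hz, 10 s pre-addition baseline | Measure: Post-addition slope, 15–24 s, of baseline-normalized fluorescence | Control set: Carbachol positive, DMSO negative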
# [7] = blockers of RIG-like receptor reporter activation – cell-based, Sendai virus stimulus, luciferase, 10K MLSCN set, TLR/RLR signaling modifier project, primary screen (AID 602276;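 active means inhibition at or above 50% at 10 µM; inactive means inhibition below 50%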;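 further: firefly luciferase from ISG56 promoter only with Renilla not read in this screen; 0% = Sendai virus plus DMSO and 100% = medium plus DMSO without virus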); details: HEK293 RL24 IRF3 luciferase reporter, at 10 µM, stronger effect = higher value
# [8] = TLR3 IRF3 reporter activation blockers – cell-based, poly I:C stimulus, luciferase, 10K MLSCN set, primary screen (AID 602277;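 active means inhibition of the reporter signal at or above 50%; inactive means inhibition below 50%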); details: HEK293-TLR3 RL24 IRF3 luciferase reporter, at 10 µM, stronger effect = higher value
SMILES,cell count [1],inhibition [1],inhibition of aggregation [2],nuclei count [2] [%],inhibition [3],nuclei count [3] [%],fluorescence slope [4],NADPH fluorescence slope [5],fluorescence slope [6],inhibition [7],inhibition [8]
O=C(O)CCN1C(=O)c2ccccc2C1=O,325,5.2% (inactive),-1.9% (inactive),91.2,-54.5% (inactive),107,-0.585 (inactive),-3e-05 (inactive),0.00348 (inactive),14.6% (inactive),6.42% (inactive)
CCOc1cc(C2c3c(n[nH]c3C)C(=O)N2c2ccc(Br)cc2)ccc1O (centres undefined),572,-2.3% (inactive),7.8% (inactive),109,-89.9% (inactive),110,-0.373 (inactive),-8.6e-06 (inactive),0.00604 (inactive),30.1% (inactive),30% (inactive)
Cc1cc(C2C(C#N)=C(N)SC(N)=C2C#N)c(C)s1,755,-5% (inactive),-30.7% (inactive),102,-27.1% (inactive),130,-0.573 (inactive),-8.5e-05 (inactive),0.00245 (inactive),8.05% (inactive),20.2% (inactive)
CCOC(=O)c1sc(N2C(=O)C(O)=C(C(=O)c3ccco3)C2c2ccccc2)nc1C (centres undefined),425,2.8% (inactive),9.3% (inactive),102,-43.5% (inactive),97.4,-0.37 (inactive),-5.7e-05 (inactive),0.00663 (inactive),6.84% (inactive),-6.96% (inactive)
O=C(NC1CCCCC1)C1CC(O)CN1C(=O)OCc1ccccc1 (centres undefined),819,-4.1% (inactive),26.1% (inactive),104,-56.4% (inactive),98,-0.564 (inactive),-7.5e-06 (inactive),0.00452 (inactive),2.76% (inactive),14.7% (inactive)
CCCCOC(=O)Cn1c(=N)n(CCN2CCOCC2)c2ccccc21,488,4% (inactive),7.9% (inactive),91.9,-46.3% (inactive),84.8,-0.354 (inactive),-6.5e-05 (inactive),0.00576 (inactive),8.18% (inactive),17.7% (inactive)
c1ccc2c(c1)Cn1c-2nc2ccccc21,700,-28.4% (inactive),5.7% (inactive),80.7,-26.5% (inactive),114,-0.349 (inactive),-6.3e-05 (inactive),0.00562 (inactive),-36.1% (inactive),-131% (inactive)
CCOC(=O)N1CCN(C(=O)C(NS(=O)(=O)c2cccc3nsnc23)c2ccccc2)CC1 (centres undefined),588,1.5% (inactive),13.3% (inactive),106,51.1% (inactive),81.6,-0.599 (inactive),1.3e-05 (inactive),0.0056 (inactive),3.16% (inactive),9.73% (inactive)
O=C(c1ccco1)N1CCN(CC(=O)N(C2CCCCC2)C2CCS(=O)(=O)C2)CC1 (centres undefined),311,-5.7% (inactive),-12.8% (inactive),75.5,-28.9% (inactive),110,-0.565 (inactive),-5.3e-05 (inactive),0.00633 (inactive),7.31% (inactive),12.1% (inactive)
CCOCCCNC(=O)C1CCN(C(=O)Nc2ccc(Cl)cc2)CC1,437,-5% (inactive),-2.7% (inactive),106,-40.5% (inactive),90.7,-0.324 (inactive),-6.3e-05 (inactive),0.00707 (inactive),10.2% (inactive),21.5% (inactive)
COc1ccc(CCNS(=O)(=O)c2ccc3c(c2)CCN3C(=O)CCC(=O)O)cc1OC,620,-6.5% (inactive),0.9% (inactive),125,-14.5% (inactive),121,-0.553 (inactive),7.1e-06 (inactive),0.00473 (inactive),12.6% (inactive),21.5% (inactive)
O=c1c2c(nc3nc(CCc4ccccc4)[nH]n13)CCC2,344,6.7% (inactive),-5.3% (inactive),97.5,-59.4% (inactive),105,-0.527 (inactive),-1.7e-05 (inactive),0.00459 (inactive),16.2% (inactive),19.5% (inactive)
CN1CCN(C(=O)c2cnn3c(C(F)F)cc(C4CC4)nc23)CC1,277,-6.3% (inactive),-15.2% (inactive),63.5,-8.6% (inactive),100,-0.513 (inactive),-0.000106 (inactive),0.00468 (inactive),21% (inactive),30% (inactive)
CCc1cccc2c(=O)c(C(=O)NCCN3CCOCC3)c[nH]c12,584,8.2% (inactive),-3.6% (inactive),110,27.3% (inactive),91.2,-0.558 (inactive),-5.3e-05 (inactive),0.00469 (inactive),1.65% (inactive),18.5% (inactive)
CCOC(=O)CSc1nnc(CNC(=O)c2ccc(OC)c(OC)c2)n1C,375,-8.2% (inactive),-1.1% (inactive),82,-73% (inactive),128,-0.578 (inactive),-2.7e-05 (inactive),0.00863 (inactive),4.54% (inactive),21.4% (inactive)
Cc1cc(NC(=O)COC(=O)c2cccc(S(=O)(=O)N3CCOCC3)c2)no1,457,-26.1% (inactive),10.5% (inactive),106,67.8% (active),64.5,-0.471 (inactive),1.8e-05 (inactive),0.00706 (inactive),12.1% (inactive),24.4% (inactive)
Brc1ccc2[nH]ncc2c1,364,4.4% (inactive),8.2% (inactive),91.4,13.4% (inactive),77,-0.477 (inactive),-3.1e-06 (inactive),0.00572 (inactive),15.5% (inactive),22.5% (inactive)
COc1ccc(-c2noc(-c3cc(Cl)ccc3Cl)n2)cc1OC,686,-10.5% (inactive),-10.9% (inactive),104,14.6% (inactive),86.8,-0.526 (inactive),-2.2e-05 (inactive),0.00828 (inactive),0.153% (inactive),-15.5% (inactive)
CCCCN(C)Cc1c(C)[nH]c2c(Cl)cccc2c1=O,326,-0.2% (inactive),0.9% (inactive),92.1,-38.6% (inactive),92.3,-0.434 (inactive),3.3e-05 (inactive),0.00844 (inactive),7.84% (inactive),23.5% (inactive)
